From ChEMBL document CHEMBL1141230, “Synthesis and pharmacology of willardiine derivatives acting as antagonists of kainate receptors” (J Med Chem, 2005) come the findings set out here.

Structures are written as SMILES.

Experiment [1] has as its target Glutamate receptor ionotropic, kainate 2 (Rattus norvegicus, UniProt P42260). The experiment in a line: (§1) Displacement of [3H]kainate from rat GLUK6 receptor expressed in HEK293 cells. Type of experiment: cell-based.
The target in experiment [2] is Glutamate receptor ionotropic, kainate 1 (Rattus norvegicus, UniProt P22756). The experiment in a line: Antagonism on GLUK5 containing kainate induced depolarization of isolated neonatal rat dorsal root C-fibers. Type of experiment: functional.
Chain of Glutamate receptor ionotropic, kainate 1 (P22756 whole entry): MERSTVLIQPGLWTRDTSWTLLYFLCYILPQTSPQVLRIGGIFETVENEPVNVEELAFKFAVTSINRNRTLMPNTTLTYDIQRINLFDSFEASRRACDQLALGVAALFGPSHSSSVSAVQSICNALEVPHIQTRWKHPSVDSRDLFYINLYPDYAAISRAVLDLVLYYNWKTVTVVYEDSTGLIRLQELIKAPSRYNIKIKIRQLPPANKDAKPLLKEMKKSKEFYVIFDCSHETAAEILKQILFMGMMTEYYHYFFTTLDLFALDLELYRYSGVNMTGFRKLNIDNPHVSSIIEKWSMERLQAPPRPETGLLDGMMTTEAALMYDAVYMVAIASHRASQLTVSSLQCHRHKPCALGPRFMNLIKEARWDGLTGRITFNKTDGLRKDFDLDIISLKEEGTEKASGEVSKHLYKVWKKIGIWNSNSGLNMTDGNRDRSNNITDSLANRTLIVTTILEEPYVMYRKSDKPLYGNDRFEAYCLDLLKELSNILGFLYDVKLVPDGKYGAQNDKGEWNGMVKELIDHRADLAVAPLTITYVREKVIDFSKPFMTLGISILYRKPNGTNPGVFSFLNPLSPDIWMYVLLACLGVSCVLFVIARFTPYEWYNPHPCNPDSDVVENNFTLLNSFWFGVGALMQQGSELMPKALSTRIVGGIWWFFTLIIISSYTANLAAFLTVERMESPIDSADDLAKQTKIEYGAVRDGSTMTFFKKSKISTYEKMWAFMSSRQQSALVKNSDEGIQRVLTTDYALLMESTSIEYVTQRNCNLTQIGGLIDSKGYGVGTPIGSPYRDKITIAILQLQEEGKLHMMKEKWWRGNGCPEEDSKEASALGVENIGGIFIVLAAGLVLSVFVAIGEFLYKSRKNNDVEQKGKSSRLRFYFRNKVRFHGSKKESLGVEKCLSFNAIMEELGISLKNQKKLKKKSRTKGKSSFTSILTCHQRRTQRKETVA
In experiment [3] the target is T1, Glutamate receptor ionotropic, AMPA (Rattus norvegicus, UniProt P19490+P19491+P19492+P19493). The experiment in a line: (§2) Antagonist activity on AMPA receptor expressed on rat motoneurons by its ability to reduce the fast component dorsal root evoked ventral root potential (fDR-VRP). Type of experiment: functional.
The target of experiment [4] is Glutamate receptor ionotropic, kainate 1 (Homo sapiens) (UniProt P39086). The experiment in a line: Inhibitory effect on glutamate-induced calcium influx at homomeric human GLUK5 receptor expressed in HEK293 cells. Type of experiment: functional, cell-based. A digest of the protocol: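 HEK293 cells stably expressing human GLUK5(Q), calcium fluorescence assay (FLIPR) in presence of concanavalin A. Antagonist added alone first, then with 100 µM glutamate. Curves fitted with slope fixed at 1; Kb from IC50 via Cheng-Prusoff using glutamate EC50 determined in same plate.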
Chain of Glutamate receptor ionotropic, kainate 1 (Homo sapiens) (P39086 whole entry): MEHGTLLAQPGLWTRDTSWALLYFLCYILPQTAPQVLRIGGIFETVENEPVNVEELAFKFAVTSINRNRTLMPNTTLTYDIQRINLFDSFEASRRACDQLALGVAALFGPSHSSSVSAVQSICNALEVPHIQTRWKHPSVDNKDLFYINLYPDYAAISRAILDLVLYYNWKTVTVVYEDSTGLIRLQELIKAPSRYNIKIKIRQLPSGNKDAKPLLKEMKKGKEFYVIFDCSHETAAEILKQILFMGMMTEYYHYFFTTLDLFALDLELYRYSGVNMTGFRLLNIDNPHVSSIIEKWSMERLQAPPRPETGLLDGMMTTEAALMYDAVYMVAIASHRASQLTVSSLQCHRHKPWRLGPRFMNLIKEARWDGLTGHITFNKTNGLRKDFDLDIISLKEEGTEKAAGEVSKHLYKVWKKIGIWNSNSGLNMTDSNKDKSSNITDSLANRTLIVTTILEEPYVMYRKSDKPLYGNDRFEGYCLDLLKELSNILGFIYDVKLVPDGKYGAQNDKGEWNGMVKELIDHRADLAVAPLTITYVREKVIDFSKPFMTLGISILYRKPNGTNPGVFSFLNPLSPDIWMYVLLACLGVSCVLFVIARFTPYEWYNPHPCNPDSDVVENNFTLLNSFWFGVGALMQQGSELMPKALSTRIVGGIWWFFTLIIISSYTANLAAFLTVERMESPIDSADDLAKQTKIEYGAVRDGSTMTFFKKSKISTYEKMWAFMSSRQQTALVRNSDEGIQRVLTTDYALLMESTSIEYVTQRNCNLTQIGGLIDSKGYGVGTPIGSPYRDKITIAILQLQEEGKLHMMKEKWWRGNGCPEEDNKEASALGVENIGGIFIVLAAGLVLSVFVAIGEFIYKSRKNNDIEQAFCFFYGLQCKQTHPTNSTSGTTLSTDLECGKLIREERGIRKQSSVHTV

A short description of experiment [5]: Inhibitory effect on glutamate-induced calcium influx at homomeric human GLUK5/GLUK6 receptor clone expressed in HEK293 cells. Format: functional. Put shortly:
(§3)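 HEK293 lines stably coexpressing human GLUK5 with GLUK2 or GLUK6 (GLUK5(R)/GLUK6(Q)), FLIPR calcium assay with concanavalin A present. Antagonist given alone at first addition, then with 100 µM glutamate at second. Curves fit with slope 1, top/bottom fixed at 100%/0%. Kb = IC50/(1+[Glu]/EC50 Glu), glutamate EC50 from curves on same plate.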

Experiment [6] is described as follows: Inhibitory effect on glutamate-induced calcium influx at homomeric human GLUK5/GLUK2 receptor clone expressed in HEK293 cells. Type of experiment: functional. A digest of the protocol:
as §3

Experiment [7] concerns the target Glutamate receptor ionotropic, kainate 1 (Rattus norvegicus) (UniProt P22756). The experiment in a line: Percentage depression of GLUK5 containing kainate induced depolarization on isolated neonatal rat dorsal root C-fibers at 200 uM. Format: functional.
The target of experiment [8] is T1, Glutamate receptor ionotropic, AMPA. The experiment in a line: Displacement of [3H](S)-5-fluorowillardiine from AMPA receptor in rat brain membrane. Type of experiment: cell membranes.
Experiment [9] has as its target Glutamate receptor ionotropic, kainate (Rattus norvegicus). The experiment in a line: Displacement of [3H]SYM2081 from kainate receptor in rat brain membrane. (Displacement assays read how much labelled ligand stays bound in the presence of the test substance.)
Experiment [10] addresses Glutamate receptor ionotropic, AMPA (Rattus norvegicus, UniProt P19491+P19492+P19493+P19490). The experiment is described as §2. Type of experiment: functional.
For experiment [11], the target named is Glutamate receptor ionotropic, kainate 2 (Rattus norvegicus) (UniProt P42260). The description is as §1. Format: cell-based.
Chain of Glutamate receptor ionotropic, kainate 2 (Rattus norvegicus) (P42260 whole entry): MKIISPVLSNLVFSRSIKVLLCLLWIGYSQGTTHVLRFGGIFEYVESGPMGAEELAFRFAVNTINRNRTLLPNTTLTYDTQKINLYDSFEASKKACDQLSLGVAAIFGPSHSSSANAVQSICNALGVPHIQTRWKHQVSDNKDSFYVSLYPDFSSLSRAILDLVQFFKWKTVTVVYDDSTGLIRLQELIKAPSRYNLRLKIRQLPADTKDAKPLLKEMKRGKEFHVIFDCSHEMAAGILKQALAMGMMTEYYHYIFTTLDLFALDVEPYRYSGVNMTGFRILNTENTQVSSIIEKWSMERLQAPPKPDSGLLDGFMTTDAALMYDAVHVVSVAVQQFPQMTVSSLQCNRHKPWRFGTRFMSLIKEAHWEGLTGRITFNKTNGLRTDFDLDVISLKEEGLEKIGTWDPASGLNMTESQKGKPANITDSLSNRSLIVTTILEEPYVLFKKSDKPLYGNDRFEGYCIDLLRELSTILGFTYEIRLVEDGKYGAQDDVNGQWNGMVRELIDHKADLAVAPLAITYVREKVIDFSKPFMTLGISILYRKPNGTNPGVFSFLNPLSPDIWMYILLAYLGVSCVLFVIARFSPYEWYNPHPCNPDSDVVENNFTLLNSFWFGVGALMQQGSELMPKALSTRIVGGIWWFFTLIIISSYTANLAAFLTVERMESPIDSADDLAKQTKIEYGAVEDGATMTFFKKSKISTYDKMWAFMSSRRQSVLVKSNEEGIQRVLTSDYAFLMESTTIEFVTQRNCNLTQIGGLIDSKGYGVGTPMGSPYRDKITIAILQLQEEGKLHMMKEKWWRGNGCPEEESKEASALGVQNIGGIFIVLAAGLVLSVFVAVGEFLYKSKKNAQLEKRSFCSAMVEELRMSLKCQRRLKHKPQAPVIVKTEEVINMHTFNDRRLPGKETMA

Chain of Glutamate receptor ionotropic, kainate 2 (P42260 whole entry): as above
Chain of Glutamate receptor ionotropic, kainate 1 (Rattus norvegicus) (P22756 whole entry): as the sequence (P22756 whole entry) above

In [1], `N[C@@H](Cn1cc(I)c(=O)n(Cc2ccccc2C(=O)O)c1=O)C(=O)O` showed a Ki greater than 100 µM. The same molecule showed a Kd in experiment [2] of 0.209 µM. The molecule also displayed a concentration for half-maximal inhibition (IC50) in experiment [3] of 74.1 µM.
In experiment [1], `N[C@@H](Cn1ccc(=O)n(Cc2ccccc2C(=O)O)c1=O)C(=O)O` came in with a Ki greater than 1000 µM. Besides, binding in experiment [2] was put at a Kd of 0.402 µM. The molecule also came in with a concentration for half-maximal inhibition (IC50) in [3] of 106 µM.
`N[C@@H](Cn1cc([N+](=O)[O-])c(=O)n(CCC(=O)O)c1=O)C(=O)O`: the Ki in experiment [1] was greater than 100 µM. Moreover, the IC50 in experiment [3] was 79.9 µM.
Consider `NC(Cn1ccc(=O)n(Cc2ccccc2C(=O)O)c1=O)C(=O)O` (racemic), for which, in [1], the inhibition constant Ki was greater than 1000 µM. In addition, the Kb in experiment [4] stood at 0.6 µM; in experiment [5], 0.8 µM; in experiment [6], 1 µM. Also, the Kd in [2] was found to be 1.09 µM. Besides, the half-maximal inhibitory concentration (IC50) in experiment [3] came to 97.6 µM.
Molecule `N[C@@H](CNC(=O)NCc1cccc(C(=O)O)c1)C(=O)O` displayed an IC50 in [3] greater than 1000 µM.
In [7], `N[C@H](Cn1ccc(=O)n(CCC(=O)O)c1=O)C(=O)O` returned an Activity of 13.2%. The molecule further came in with a Ki in experiment [1] greater than 100 µM.
`N[C@@H](Cn1ccc(=O)n(CC(=O)O)c1=O)C(=O)O` gave a Ki in experiment [8] of 195 µM. Also, in experiment [3], the IC50 is 287 µM.
The molecule `N[C@@H](Cn1ccc(=O)n(CCC(=O)O)c1=O)C(=O)O` yielded a Ki in [1] greater than 100 µM. This molecule also displayed a Kd in [2] of 73.1 µM.
Taken in the same sequence, the figures for `N#Cc1cc2c(cc1[N+](=O)[O-])=NC(=O)C(=O)N=2` were 1.05 µM and 1.66 µM.
With `N[C@H](Cn1ccc(=O)n(Cc2ccccc2C(=O)O)c1=O)C(=O)O`, in experiment [1], the inhibition constant Ki was greater than 1000 µM. Besides, the dissociation constant Kd in [2] is greater than 100 µM. Besides, the IC50 in [3] is greater than 100 µM.
Consider `N[C@@H](Cn1cc(I)c(=O)n(CCC(=O)O)c1=O)C(=O)O`, for which the Ki in experiment [9] is 52.7 µM; in [8], 5 µM; in experiment [1] it was greater than 100 µM. In [2], this molecule had a dissociation constant Kd of 8.17 µM. The same molecule gave an IC50 in experiment [3] of 13.7 µM.
In experiment [1], `N[C@@H](Cn1ccc(=O)n(Cc2cccc(C(=O)O)c2)c1=O)C(=O)O` returned a Ki greater than 1000 µM. This molecule yielded a Kd in experiment [2] of 49.1 µM.
Molecule `Cn1c(=O)ccn(C[C@H](N)C(=O)O)c1=O` had a Ki in [1] greater than 100 µM. Also, the IC50 result in [10] is given as “Agonist”.
Consider `N[C@@H](Cn1c(=O)ccn(CC(=O)O)c1=O)C(=O)O`, for which the inhibitory constant (Ki) in [9] was greater than 500 µM; in experiment [8], greater than 1000 µM; in experiment [1], greater than 100 µM.
As to `N[C@@H](Cn1ccc(=O)n(CCCC(=O)O)c1=O)C(=O)O`, the results for the inhibition constant Ki in [9], in [8] and in experiment [1] were 96.2 µM, 17.8 µM and greater than 1000 µM, respectively. Besides, binding in [2] was characterised by a dissociation constant (Kd) of 60.5 µM. For the same molecule, the IC50 in experiment [3] worked out at 136 µM.
Molecule `N[C@@H](Cn1ccc(=O)n(Cc2ccc(C(=O)O)cc2)c1=O)C(=O)O` returned an inhibitory constant (Ki) in [1] greater than 100 µM. This molecule registered a Kd in [2] of 9.25 µM.
On to `N[C@H](Cn1ccc(=O)n(CCCC(=O)O)c1=O)C(=O)O`, for which the figures for the inhibition constant Ki in [9] and in [8] were greater than 500 µM and 149 µM, respectively. In addition, the Activity in experiment [7] was 22.8%.
Take `C=C(C)[C@H]1CN[C@H](C(=O)O)[C@H]1CC(=O)O`: the Bmax in experiment [11] was determined as 1.53 pmol/mg.

Broadly, the Ki is a measure of affinity in units of concentration, obtained from inhibition or displacement. As a reminder, the Kd is the concentration at which binding is half-saturated. Lower therefore signals a tighter complex. A word on the IC50: it is the concentration at which inhibition is half-maximal. A high value points to a need for much substance.
